The subject of data set [1] is HeLa. Kind of data set: In vitro antiviral activity against HIV-1 infected HeLa cells from GP120-membrane-based assay. In kind it is functional. The following applies: Homo sapiens. In short, it runs like this:
(§1)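 Cell-culture HIV-1 infectivity assay in HeLa cells. Read-out is the IC90, with the IC50 given for some entries.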

For data set [2], the target named is T1, C-C chemokine receptor type 5 (Homo sapiens, UniProt P51681). Kind of data set: Inhibitory activity against human CC chemokine receptor 5. The method, boiled down: (§2)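 Displacement of [125I]-labeled MIP-1α from human CCR5 on CHO cell membranes, described as a GP120-membrane-based assay. IC50 values are averages of triplicate measurements, with a standard compound run to check variability between assays. Single-point lines are percent inhibition at 2 μM.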
T1 sequence (P51681 whole entry): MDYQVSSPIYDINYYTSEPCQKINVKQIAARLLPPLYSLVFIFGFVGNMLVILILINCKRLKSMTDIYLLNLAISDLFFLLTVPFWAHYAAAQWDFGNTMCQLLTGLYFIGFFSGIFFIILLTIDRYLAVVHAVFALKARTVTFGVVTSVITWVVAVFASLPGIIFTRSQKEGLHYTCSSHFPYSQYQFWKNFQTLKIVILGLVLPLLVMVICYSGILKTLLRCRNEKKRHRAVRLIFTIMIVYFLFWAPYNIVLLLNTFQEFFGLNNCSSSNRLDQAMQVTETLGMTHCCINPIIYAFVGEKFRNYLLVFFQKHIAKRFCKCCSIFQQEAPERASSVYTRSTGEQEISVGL

Data set [3] relates to Human immunodeficiency virus 1. Kind of data set: (§3) In vitro antiviral activity against HIV-1 infected HeLa cells. As to conditions: Human immunodeficiency virus 1, HeLa. Type of data set: functional. In short, it runs like this: as §1
A short description of data set [4]: Plasma clearance in rat. Type of data set: ADME, organism-based. As to conditions: read-out: Clp.
The subject of another data set is Rattus norvegicus. As to the kind of experiment: Area under curve in rat after p.o. administration. In kind it is ADME, organism-based. As to conditions: in vivo, po.
Data set [5] is described as follows: Oral bioavailability in rat. Type of data set: ADME, organism-based. As to conditions: in vivo.
Data set [6] is described as follows: Hafl life rat. Type of data set: ADME, organism-based. As to conditions: in vivo.
The test system of data set [7] is HeLa. The data set is described as §3. Type of data set: functional, cell-based. The following applies: Homo sapiens. In short, it runs like this: as §1
Data set [8] concerns the target T1, C-C chemokine receptor type 5. As to the kind of experiment: Inhibitory concentration to displace [125I]-MIP-1 alpha from CX3C chemokine receptor 5. The method, boiled down:
as §2

Data set [9] in a line: Hafl life in rat. Type of data set: ADME, organism-based. As to conditions: in vivo.
The target of data set [10] is T1, C-C chemokine receptor type 5. As to the kind of experiment: Inhibitory concentration to displace [125I]-MIP-1 alpha from human […] chemokine receptor 5 expressed in CHO cell. Type of data set: cell-based. The method, boiled down:
as §2

The subject of data set [11] is HeLa. Kind of data set: In vitro antiviral activity against HIV-1 infected HeLa cells when co-administered with compound 8f. Type of data set: functional. The following applies: Homo sapiens. The method, boiled down:
as §1

The target of data set [12] is T1, C-C chemokine receptor type 5. As to the kind of experiment: Inhibitory activity against human Chemokine receptor 5 when co-administered with compound 8f. The method, boiled down: as §2
For data set [13], the system named is HeLa. Kind of data set: In vitro antiviral activity against HIV-1 infected HeLa cells when co-administered with compound 8g. In kind it is functional. As to conditions: Homo sapiens. The method, boiled down:
as §1

Data set [14] concerns the target T1, C-C chemokine receptor type 5. Kind of data set: Inhibitory activity against human […] chemokine receptor 5 when co-administered with compound 8g.
Data set [15] shares this target. Kind of data set: Inhibition of human C-C chemokine receptor 5 by displacement of [125I]-labeled MIP-1alpha from CHO cell membranes. Background: Loss of bound radioactivity is the signal in a displacement assay; it reports binding, not function.
The test system of data set [16] is Human immunodeficiency virus 1. Kind of data set: Concentration required for anti viral activity against BAL-1 strain of HIV-1 was determined using peripheral blood mononuclear cells. Type of data set: functional. In short, it runs like this: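 Seven-day in vitro infectivity assay in peripheral blood mononuclear cells infected with the HIV-1 BAL-1 strain. Read-out is the IC95.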

SMILES strings stand for the structures.

The term IC90 denotes the point of the concentration-response curve where the effect stands at 90%. The IC50 is the concentration that gives 50% inhibition. As to `CCn1ncc(Cc2ccccc2)c1C1CCN(C[C@H]2CN([C@@H](C(=O)O)C3CCCCC3)C[C@@H]2c2ccccc2)CC1`, the IC90 turned out to be 10 nM in the data set with HeLa [1] and 3.7 nM in data set [3]. In data set [2], this molecule displayed an IC50 of 3 nM.

As a reminder, the bioavailability is the share of a dose that reaches the circulation, judged against a reference dose that is usually intravenous. As usually defined, the half-life is the time needed for the level to fall by half in the phase considered. Consider `CCn1nc(-c2ccccc2)cc1C1CCN(C[C@H]2CN([C@@H](C(=O)O)C3CCCCC3)C[C@@H]2c2ccccc2)CC1`, for which, in data set [4], the clearance was 3.8 mL/min/kg. The “AUC N” value in the data set on Rattus norvegicus is listed as 1.7 uM hr dose-1. The IC50 in data set [2] turned out to be 22 nM; in the data set on HeLa [7], 100 nM. The same molecule gave a bioavailability in data set [5] of 21%. Besides, the IC90 in [3] was over 300 nM. The half-life in data set [6] was 90 min.

Regarding `CCn1nc(Cc2ccccc2)cc1C1CCN(C[C@H]2CN([C@@H](C(=O)O)C3CCCCC3)C[C@@H]2c2ccccc2)CC1`, the IC50 was found to be 2.1 nM in [8] and 1.2 nM in data set [10]. Further, the clearance in data set [4] came out at 64 mL/min/kg. Moreover, the “AUC N” value in the data set on Rattus norvegicus worked out at 0.02 uM hr dose-1. Moreover, the bioavailability in data set [5] was found to be 4.1%. This molecule also yielded an IC90 in [3] of 0.4 nM. For the same molecule, the half-life in data set [9] is 49.2 min.

On to `CCc1cc(Cc2ccccc2)n(C2CCN(C[C@H]3CN([C@@H](C(=O)O)C4CCCCC4)C[C@@H]3c3ccccc3)CC2)n1`, for which the IC90 with HeLa [11] is over 300 nM. Further, in data set [12], the half-inhibitory concentration (IC50) is 78 nM.

For `CCc1cc(CCc2ccccc2)nn1C1CCN(C[C@H]2CN([C@@H](C(=O)O)C3CCCCC3)C[C@@H]2c2ccccc2)CC1`, the IC90 in the data set on HeLa [13] is over 300 nM. The concentration for half-maximal inhibition (IC50) in data set [14] is 105 nM.

As for `CCn1nc(CCc2ccccc2)cc1C1CCN(C[C@H]2CN([C@@H](C(=O)O)C3CCCCC3)C[C@@H]2c2cccc(F)c2)CC1`, the clearance in data set [4] is 72 mL/min/kg. In addition, in the data set with Rattus norvegicus, the “AUC N” value was determined as 0.01 uM hr dose-1. The same molecule yielded a bioavailability in data set [5] of 3.2%. The molecule further returned an IC90 in data set [3] of 11 nM. For the same molecule, the half-life in data set [6] is 27 min. Moreover, in [15], the half-inhibitory concentration (IC50) was found to be 2.2 nM.

What is called IC95 is the concentration at which the effect reaches the 95% level. Higher therefore signals weaker potency. `O=C(O)[C@@H](C1CCCCC1)N1C[C@H](CN2CCC(CCCc3ccccc3)CC2)[C@@H](c2ccccc2)C1` registered an IC95 in data set [16] of 93 nM. The molecule also yielded a half-maximal inhibitory concentration (IC50) in [15] of 0.2 nM.

Take `CCN(C(=O)OCc1ccccc1)C1CCN(CC[C@H](CN(C)S(=O)(=O)c2ccccc2)c2cccc(Cl)c2)CC1`: the IC95 in [16] came out at 13 nM. Also, in data set [15], the IC50 was determined as 2.4 nM.

The record behind these values is ChEMBL document CHEMBL1147444, “Antagonists of human CCR5 receptor containing 4-(pyrazolyl)piperidine side chains. Part 1: Discovery and SAR study of 4-pyrazolylpiperidine side chains” (Bioorg Med Chem Lett, 2004).
